The test system of assay [1] is Plasmodium falciparum. Description: Inhibition of Plasmodium falciparum protein farnesyltransferase at 50 nM by scintillation proximity assay. For orientation: Scintillation proximity formats need no separation of bound from free tracer.
Assay [2] deals with Plasmodium falciparum. The assay can be described thus: Inhibition of Plasmodium falciparum protein farnesyltransferase at 5 nM by scintillation proximity assay.
Assay [3] concerns Plasmodium falciparum. Description: Inhibition of Plasmodium falciparum protein farnesyltransferase at 0.5 nM by scintillation proximity assay.
Assay [4] concerns Plasmodium falciparum. The assay can be described thus: Antimalarial activity against Plasmodium falciparum 3D7. To be noted: Plasmodium falciparum, 3D7; read-out: ED50 (the source's name). In kind it is functional. In a few lines:
(§1)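 Asynchronous culture in type A+ erythrocytes at 0.5% parasitemia and 0.5% hematocrit, grown in RPMI-1640 with 20% heat-inactivated human A+ plasma. Compound was serially diluted from a top final 5 µM, with DMSO vehicle as 100% growth. Plates ran 48 h at 37 °C under 5% CO2/5% O2/90% N2, then [3H]-hypoxanthine (0.3 µCi) for 24 h. Filter-harvested counts were corrected for the uninfected-RBC background. ED50 by linear regression; duplicates averaged.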

Assay [5] concerns Plasmodium falciparum. The assay can be described thus: Antimalarial activity against Plasmodium falciparum K1. The class given is functional. To be noted: Plasmodium falciparum, K1; read-out: ED50 (the source's name). In a few lines: as §1

In ChEMBL document CHEMBL1148785, “Second generation tetrahydroquinoline-based protein farnesyltransferase inhibitors as antimalarials” (J Med Chem, 2007) one finds inhibition and EC50 data, which are given here for 13 compounds.

In general, inhibition refers to the relative decrease from the control value, in per cent. A low value points to a response near the control.

As for `Cn1cncc1CN1CC(N(CC2CCN(C(=O)c3ccco3)CC2)S(=O)(=O)c2ccccn2)Cc2cc(C#N)ccc21` (stereo not given), the inhibition amounted to 92% in the assay on Plasmodium falciparum [1], 51% with Plasmodium falciparum [2] and 92% in the assay with Plasmodium falciparum [3]. Further, the EC50 with Plasmodium falciparum [4] stood at 80 nM; in the assay on Plasmodium falciparum [5], 93 nM.
As to `Cn1cncc1CN1CC(N(CC(=O)NC(C)(C)C)S(=O)(=O)CCN)Cc2cc(C#N)ccc21` (stereo not given), the results for the inhibition in the assay on Plasmodium falciparum [1], in the assay on Plasmodium falciparum [2] and with Plasmodium falciparum [3] were 11%, 10% and 5%, respectively. The EC50 with Plasmodium falciparum [4] and in the assay on Plasmodium falciparum [5] was greater than 5000 nM in each case.
For `Cn1cnc(S(=O)(=O)N(CC(=O)NC(C)(C)C)C2Cc3cc(C(=O)O)ccc3N(Cc3cncn3C)C2)c1` (stereo not given), the inhibition in the assay with Plasmodium falciparum [1] worked out at 80%; with Plasmodium falciparum [2] it was 29%; with Plasmodium falciparum [3], 0%. The EC50 with Plasmodium falciparum [4] amounted to 3500 nM; in the assay with Plasmodium falciparum [5], 1420 nM.
For `Cn1cnc(S(=O)(=O)N(CCc2ccccc2C(F)(F)F)C2Cc3cc(C#N)ccc3N(Cc3cncn3C)C2)c1` (stereo not given), the inhibition in the assay on Plasmodium falciparum [1] was determined as 99%; in the assay with Plasmodium falciparum [2], 82%; with Plasmodium falciparum [3], 8%. Besides, the EC50 in the assay with Plasmodium falciparum [4] amounted to 65 nM; with Plasmodium falciparum [5], 70 nM.
The like results for `Cn1cncc1CN1CC(N(CC2CCN(C(=O)CNC(=O)OC(C)(C)C)CC2)S(=O)(=O)c2ccccn2)Cc2cc(C#N)ccc21` (stereo not given) were, in that order, 88%, 15%, 37%, 750 nM and 690 nM.
For `COc1ccc(S(=O)(=O)N(Cc2ccc(S(C)(=O)=O)cc2)C2Cc3cc(C#N)ccc3N(Cc3cncn3C)C2)cc1` (stereo not given), the values for the inhibition in the assay with Plasmodium falciparum [1], in the assay on Plasmodium falciparum [2] and with Plasmodium falciparum [3] were 97%, 83% and 17%, respectively. Besides, the EC50 in the assay on Plasmodium falciparum [4] amounted to 185 nM; in the assay on Plasmodium falciparum [5] it was 340 nM.
For `Cn1cnc(S(=O)(=O)N(CCCCN2C(=O)c3ccccc3C2=O)C2Cc3cc(C#N)ccc3N(Cc3cncn3C)C2)c1` (stereo not given), in that order: 97%, 96%, 90%, 40 nM and 130 nM.
The like results for `Cn1cncc1CN1CC(N(Cc2cccc(C(=O)O)n2)S(=O)(=O)c2ccccn2)Cc2cc(C#N)ccc21` (stereo not given) were, in that order, 97%, 81%, 24%, 1000 nM and 800 nM.
For `Cn1cnc(S(=O)(=O)N2CCC(CN(C3Cc4cc(C#N)ccc4N(Cc4cncn4C)C3)S(=O)(=O)c3ccccn3)CC2)c1` (stereo not given), the results for the inhibition in the assay with Plasmodium falciparum [1], in the assay with Plasmodium falciparum [2] and in the assay on Plasmodium falciparum [3] were 92%, 20% and 60%, respectively. The EC50 is 700 nM with Plasmodium falciparum [4] and 650 nM in the assay with Plasmodium falciparum [5].
Take `COC(=O)c1ccsc1S(=O)(=O)N(CC1CCN(C(=O)OC)CC1)C1Cc2cc(C#N)ccc2N(Cc2cncn2C)C1` (stereo not given): the inhibition with Plasmodium falciparum [1] came out at 92%; with Plasmodium falciparum [2], 61%; in the assay with Plasmodium falciparum [3], 10%. Further, the EC50 with Plasmodium falciparum [4] is 2300 nM; in the assay with Plasmodium falciparum [5], 1900 nM.
For `CCN(C1Cc2cc(-c3ccccc3)ccc2N(Cc2cncn2C)C1)S(=O)(=O)c1cn(C)cn1` (stereo not given), in that order: 86%, 29%, 10%, 5000 nM and greater than 5000 nM.
On to `Cn1cncc1CN1CC(N(CC2CCN(C(=O)OCc3ccccc3)CC2)S(=O)(=O)c2ccccn2)Cc2cc(C#N)ccc21` (stereo not given), for which the inhibition with Plasmodium falciparum [1] was 98%; with Plasmodium falciparum [2], 13%; with Plasmodium falciparum [3] it was 66%. Also, the EC50 in the assay with Plasmodium falciparum [4] was 550 nM; in the assay with Plasmodium falciparum [5] it was 650 nM.
Turning to `Cn1cncc1CN1CC(N(CC(=O)O)S(=O)(=O)c2ccccn2)Cc2cc(C#N)ccc21` (stereo not given), the inhibition was 81% in the assay with Plasmodium falciparum [1], 33% in the assay with Plasmodium falciparum [2] and 6% in the assay on Plasmodium falciparum [3]. Moreover, the results for the EC50 in the assay on Plasmodium falciparum [4] and in the assay with Plasmodium falciparum [5] were 2100 nM and 2600 nM, respectively.
